# High-throughput results (PubChem BioAssay)
# Only some compounds are listed: those with a hit (about 1.5% of all), similar ones and a draw of the others.
# EBI2 antag: antagonists of human EBI2 receptor | P32249 | EBI2 beta-arrestin recruitment, luminescence, 7a,25-OHC stimulated | inhibition, % at 5 µM | hit rate 0.81% among 360,000 | AID 651636; in the data active = inhibition above about 38%;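 also: enzyme fragment complementation signal reports receptor beta-arrestin coupling in cells; 0% = agonist plus DMSO wells and 100% = wells without agonist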
# APJ ag: APJ receptor agonism. P35414. CHO-K1 APJ PathHunter beta-arrestin, luminescence; 0% DMSO wells, 100% apelin. activation, % at 20 µM. hit rate 0.11% among 330,000. AID 2520;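 active = activation more than six SD over the plate average, tested at 20 µM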;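 also: 0% = DMSO alone and 100% = apelin-13 at 10 nM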
#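 Test system – PathHunter CHO-K1 APJ (AGTRL-1) beta-arrestin reporter cells · Input – 1000 cells/well · Compound – single test compound dose, 20 µM final, 1% DMSO · Times – compound stimulation 90 min at 25 °C, detection 60 min · Technique – beta-gal luminescence · Read-out basis – APJ–arrestin association signal · Control set – negative DMSO alone, positive Apelin-13 at 10 nM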
# CXCR6 block: inhibitors of human CXCR6 receptor; O00574; CHO-K1 PathHunter CXCR6 beta-arrestin, luminescence; inhibition, % at 20 µM; hit rate 0.36% among 360,000; AID 602244; in the data active = inhibition above about 34%, passing the limit was not always enough;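 also: antagonist mode with CXCL16 agonist at 10 nM final; 0% = 10 nM CXCL16 with DMSO and 100% = unstimulated wells without agonist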
# Target sequence (O00574 whole entry, looked up): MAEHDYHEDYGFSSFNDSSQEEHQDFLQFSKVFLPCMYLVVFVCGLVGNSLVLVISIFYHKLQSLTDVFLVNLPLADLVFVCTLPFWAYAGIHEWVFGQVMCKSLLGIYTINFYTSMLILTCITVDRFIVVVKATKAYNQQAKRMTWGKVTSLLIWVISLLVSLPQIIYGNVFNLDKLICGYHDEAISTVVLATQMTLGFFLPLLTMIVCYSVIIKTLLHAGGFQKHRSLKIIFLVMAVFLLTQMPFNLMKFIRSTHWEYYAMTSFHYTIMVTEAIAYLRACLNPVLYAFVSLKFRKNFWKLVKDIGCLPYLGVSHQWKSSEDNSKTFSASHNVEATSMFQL
# CCR6 antagonist: blocks CCL20-driven beta-arrestin recruitment at human CCR6; inhibition, % at 20 µM; P51684; hit rate 0.49% among 340,000; CHO-K1 CCR6 PathHunter beta-arrestin, luminescence, CCL20-stimulated;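 active = compounds whose inhibition of the agonist-driven luminescence signal at 20 µM reaches about 50%, limit read from the data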;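 also: cells stimulated with CCL20 at 14 nM final; plate controls were DMSO with CCL20 for no effect and DMSO without agonist for full effect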
# Target sequence (P51684 whole entry, looked up): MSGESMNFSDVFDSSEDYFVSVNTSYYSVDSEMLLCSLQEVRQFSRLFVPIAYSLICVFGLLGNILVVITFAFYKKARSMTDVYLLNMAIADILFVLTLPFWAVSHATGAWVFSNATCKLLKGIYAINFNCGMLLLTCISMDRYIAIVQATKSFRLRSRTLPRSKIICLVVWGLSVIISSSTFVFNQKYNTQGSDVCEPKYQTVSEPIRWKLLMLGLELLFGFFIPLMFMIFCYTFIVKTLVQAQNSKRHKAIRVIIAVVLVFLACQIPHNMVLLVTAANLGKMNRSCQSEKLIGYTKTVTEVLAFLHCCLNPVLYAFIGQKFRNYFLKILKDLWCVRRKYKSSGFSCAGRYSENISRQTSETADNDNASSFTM
# APJ antag: APJ receptor antagonism; P35414; CHO-K1 APJ beta-arrestin complementation, luminescence; inhibition, % at 20 µM; hit rate 0.32% among 330,000;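 active = inhibition above about 40% at 20 µM, limit read from the data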;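 also: cells challenged with 10 nM apelin-13 agonist together with compound; plate controls were apelin-13 plus DMSO wells for no effect and DMSO wells lacking apelin-13 for full effect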
# CXCR6 confirm: confirmation of human CXCR6 receptor antagonists | hit rate 65% among 700 | CHO-K1 CXCR6 PathHunter beta-arrestin, luminescence | shares compounds with CXCR6 block | inhibition, % at 20 µM;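 active = mean inhibition over four retests above 40%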;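 also: receptor stimulated with 10 nM CXCL16 agonist; beta-galactosidase fragment complementation upon beta-arrestin recruitment to receptor; plate controls were CXCL16 plus DMSO for no effect and DMSO without CXCL16 for full effect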
# Numbers without * were called inactive; / = no result given.
SMILES,EBI2 antag,APJ ag,CXCR6 block,CCR6 antagonist,APJ antag,CXCR6 confirm
C=CCn1c2ccccc2c2nnc(SCCN3CCOCC3)nc21,10.7,0.8,5.5,4.6,-15.0,/
N#Cc1c(NC(=O)c2ccccc2Cl)n(Cc2ccccc2)c2nc3ccccc3nc12,10.5,/,-0.9,4.5,/,/
O=C1CC(c2ccco2)Cc2nc(N3CCc4ccccc4C3)ncc21 (stereo unspecified),3.5,-3.4,43.5*,28.6,10.1,-1.8
CCSc1nc2ccccc2n1C(=O)/C=C/c1ccc(OC)c(OC)c1,33.3,1.8,18.2,48.4,15.2,/
CCS(=O)(=O)N1Cc2ccccc2CC1C(=O)Nc1nc2ccccc2[nH]1 (stereo unspecified),0.8,3.7,-0.2,5.7,2.8,/
CCCCc1ccc(-n2nnnc2SCC(=O)Nc2cc(OC)c([N+](=O)[O-])cc2C)cc1,21.6,-2.1,74.9*,0.7,6.9,13.0
COC(=O)[C@H](CCSC)NC(=O)Nc1ccc(OC)cc1OC,-1.0,-3.0,77.2*,-1.0,24.7,-1.9
Cc1c(O)ccc(C(=O)CN2CCN(c3ccc(F)cc3)CC2)c1O,5.9,0.0,-0.4,12.7,12.7,/
O=C1NC[C@H](c2ccccc2)OC(=O)[C@@H](Cc2ccc(F)cc2)CC/C=C/C[C@@H]1CC(=O)N(CCO)Cc1ccccc1,23.6,/,55.1*,61.8*,/,45.0*
COc1cc(OC)c(/C=C2\C(=O)Nc3ccccc32)c(OC)c1,/,-2.4,/,12.6,9.0,/
CCc1nc2c(OCCC3CCCCC3)cccn2c1N(C)C(=O)c1ccc(C)cc1,28.7,/,41.8*,/,/,48.3*
COc1cccc2sc(Nc3nnc(-c4ccc(F)cc4)o3)nc12,-5.9,-2.6,-7.0,-4.8,0.6,/
COc1ccccc1N1CCN(CCC(=O)Nc2ccc(F)cc2)CC1,-0.5,-2.7,-2.8,9.4,-10.6,/
O=[N+]([O-])c1ccc(Sc2nc3ccccc3o2)c([N+](=O)[O-])c1,-52.8,9.2,43.4*,43.3,-77.7,45.8*
CNc1cnn(-c2ccc(C)cc2)c(=O)c1Cl,0.6,0.1,56.1*,0.8,-7.0,1.7
COC(=O)c1ccc(CN2C(=O)NC3(CCCc4ccccc43)C2=O)o1 (stereo unspecified),-0.6,-0.6,45.9*,31.1,4.8,-5.4
O=S(=O)(NC(=S)c1ccccc1)c1ccc(F)cc1,1.0,-0.9,75.6*,-8.6,26.5,-0.2
CCC(=O)OCCNc1cc(SCCC(=O)OC)c2nonc2c1[N+](=O)[O-],-12.2,-14.2,58.5*,63.7*,19.9,58.9*
CCOc1ccc(NCc2cc3c(C(C)(C)C)nn(-c4ccccc4)c3[nH]c2=O)cc1,17.9,-3.5,47.7*,22.7,18.0,24.9
COc1ccc(CNC(=O)c2nc(S(=O)(=O)Cc3ccccc3)ncc2Cl)cc1,39.8,13.1,50.1*,45.1,8.3,51.9*
O=C(NCCc1ccccc1F)C1CCC(=O)N(Cc2ccc(Cl)cc2)C1 (stereo unspecified),8.1,-3.0,5.0,22.6,1.2,/
CCC(=O)c1ccc(OCC(=O)Nc2nc(-c3cccnc3)cs2)cc1,-6.5,9.5,-6.9,-6.5,-0.8,/
C=CCC[C@@H](CCCCC)OC(=O)/C=C/[C@H](O)[C@@H](O)C[C@H](O)CC=C,-2.9,/,13.4,/,/,/
COC(=O)c1[nH]c(=O)c2ccccc2c1OCc1ccccc1,-1.1,2.3,5.5,6.1,8.3,/
O=C1N=C(N2CCCC2)S/C1=C\c1ccccc1,0.2,-0.3,-4.9,7.1,-2.0,/
SMILES,EBI2 antag,APJ ag,CXCR6 block,CCR6 antagonist,APJ antag,CXCR6 confirm
Cc1cccc(NC(=O)CCC(=O)N/N=C/c2ccco2)c1,-4.3,-2.8,78.3*,17.5,17.5,-2.6
COCC1CCCCN1C(=O)c1ccc2oc(CCc3ccccc3)nc2c1 (stereo unspecified),0.3,-3.7,36.7*,3.0,2.4,22.3
Cc1ccc(-n2nnnc2-c2cnc3ccc(Cl)cc3c2-c2ccccc2)cc1,14.7,-4.6,3.9,13.7,-3.5,/
CCCNC(=S)NNC(=O)c1cc(-c2cccnc2)nc2ccccc12,9.7,-9.6,14.4,13.7,-2.1,/
C[C@@H]1CC=C[C@@H]2[C@H]1C(=O)N(Cc1ccccc1)[C@H]2c1ccccc1Br,19.8,/,35.1*,7.3,/,4.8
CC(Oc1ccc(F)cc1)C(=O)Nc1nc(-c2ccccn2)cs1 (stereo unspecified),-8.2,-7.4,66.6*,71.4*,-1.7,86.9*
Cc1[nH]n(-c2ccccc2)c(=S)c1C=NCCCN=Cc1c(C)[nH]n(-c2ccccc2)c1=S,6.9,0.3,54.2*,74.3*,-29.4,74.2*
C=C1CC(COc2cc(=O)oc3ccccc23)(c2ccccc2)OC1=O (stereo unspecified),52.0*,/,88.9*,100.3*,/,89.6*
C=CCNc1sc(C(=O)c2ccc(C)cc2)c(N)c1C#N,4.4,0.1,54.8*,-0.2,14.9,15.9
O=[N+]([O-])c1cc([N+](=O)[O-])c(Oc2cccnc2Br)cc1NN1CCCCC1,-16.2,14.5,1.5,1.3,-26.5,/
Cc1cc(C)c(OCC(=O)Nc2nc(-c3ccccn3)cs2)c(C)c1,-11.7,-3.5,51.6*,/,-9.1,39.0
CCOc1cc(/C=C2\C(=O)N(c3cccc(C(F)(F)F)c3)C(=O)c3ccccc32)ccc1O,3.8,-2.1,44.3*,46.3,15.3,43.4*
O=C(/C=C/c1cccc([N+](=O)[O-])c1)c1ccc([N+](=O)[O-])o1,8.8,/,95.1*,104.8*,/,97.8*
Cc1nc2c(OCc3ccc(C(F)(F)F)cc3)cccn2c1N(C)CC1CC1,22.4,/,46.8*,/,/,24.1
COc1ccc(NS(=O)(=O)c2cc([N+](=O)[O-])ccc2NN=Cc2ccccc2OCC(=O)O)cc1,13.2,-6.6,30.1,37.8,36.2,/
CCc1ccccc1OCC(=O)Nc1nc(-c2cccnc2)cs1,-10.3,-4.4,51.3*,75.9*,17.1,64.1*
COc1ccc(C(=O)COC(=O)c2cccnc2Cl)c(OC)c1,9.6,-4.5,-9.5,11.5,4.1,/
CCN(C(=O)Cn1nnc(-c2ccccc2)n1)C1CCS(=O)(=O)C1 (stereo unspecified),0.7,4.6,5.6,13.2,6.5,/
Cc1ccc(NC(=O)c2ccc(Nc3c([N+](=O)[O-])cc([N+](=O)[O-])cc3[N+](=O)[O-])cc2)cc1,81.2*,-1.5,42.7*,71.2*,35.0,55.7*
CC(=O)OCCNc1cc(SC(C)C)c2nonc2c1[N+](=O)[O-],9.4,-3.3,10.1,18.0,5.0,/
COc1cc(/C=C2\SC(c3ccc(C)cc3)=NC2=O)cc(OC)c1OC,30.3,5.1,0.4,-5.5,-9.5,/
Cc1cccc(Cc2cnc(N3C(=N)SC(C)C3=O)s2)c1 (stereo unspecified),-2.1,-2.5,53.2*,/,16.5,72.7*
